The list is not random: actives were taken first. Their share in the collection is about 1.8%.
Jurkat NFkB inh – inhibitors of induced NF-kB luciferase reporter, primary screen, TCR NF-kB activation inhibitor project, cell-based, luminescence, uHTS; Jurkat, PMA/ionomycin-induced NF-kB luciferase reporter; inhibition, % at 4 µM; 330,000 tested, 0.53% active; in the data active = inhibition above about 50%
Gli-Sufu block – Gli-Sufu pathway antagonists, primary screen, luciferase luminescence, Sufu-KO-LIGHT cells, uHTS; Sufu-KO-LIGHT fibroblasts, Gli luciferase reporter luminescence; 340,000 tested, 0.74% active; inhibition, % at 5 µM; AID 588413, 2011;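 active = inhibition above about 55%, limit read from the data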;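 also: 0% = DMSO-treated cells and 100% = wells with medium but no cells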
TAG inh – inhibitors of triacylglycerol accumulation, primary screen, cell-based, uHTS, fluorescence, H9c2; H9c2 cells, Nile Red lipid (TAG) fluorescence; cells loaded with 200 µM oleic acid; 230,000 tested, 0.66% active; AID 651582, 2012; inhibition, % at 12.5 µM;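 active = pattern-corrected inhibition of lipid staining of at least 50% with the nuclear-stain viability signal not falling by more than 50%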;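 also: 0% = DMSO wells and 100% = triacsin C control wells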
697 NFkB inh – inhibitors of PMA/ionomycin-induced NF-kB reporter, 697 cells, primary screen, B-cell NF-kB inhibitor project, cell-based, luminescence, uHTS; 697 B-cell NF-kB luciferase reporter, 16 h; inhibition, % at 4 µM; 330,000 tested, 0.33% active; in the data active = inhibition above about 35%
Lipid droplet – inhibitors of hepatocyte lipid droplet formation, primary screen, imaging, high-throughput imaging, BODIPY stain; AML12 mouse hepatocytes, oleate lipid droplets; inhibition, % at 6.5 µM; 240,000 tested, 0.4% active; AID 1656, 2009;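 active = lipid droplet intensity inhibited by at least 50%, with more than 500 cells counted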
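Material: mouse AML12 hepatocyte cell line, fixed after treatment; Timing: compound with oleate, overnight; Technique: high-content imaging of BODIPY-stained droplets and DAPI nuclei; Probe or stimulus: oleate, 100 µM final; Dosing: compound at 6.5 µM only.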
iPSC survival up – enhancers of single-cell hiPSC survival, primary screen, ATPlite luminescence. survival enhancement, % at 20 µM. 360,000 tested, 0.044% active. 100% = ROCK inhibitor wells, 0% = DMSO; in the data active = survival enhancement above about 18%;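 also: cells exposed to compounds for 16 hours before the ATP read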
Hep lipid conf – hepatocyte lipid droplet accumulation inhibitors, confirmation, imaging, AML12 mouse hepatocytes, single concentration, high-content | shares compounds with Lipid droplet | BODIPY lipid droplet imaging; droplets induced with 100 µM oleic acid | inhibition, % at 5.2 µM | 870 tested, 65% active | AID 463183, 2010;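 active = inhibition of lipid droplet metric at least 50%, with more than 300 cells in each of four replicates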;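 also: plate controls were DMSO with oleic acid for no effect and 5 µM Triacsin-C for full effect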
AML12 cytotox – AML12 hepatocyte cytotoxicity, counter-screen for hepatic lipid droplet formation project, imaging, DAPI nuclear morphology imaging; shares compounds with Lipid droplet; AML12 mouse hepatocytes; hits give high values; cells fed 100 µM oleate overnight; z-score at 5 µM; 870 tested, 3% active; AID 463200, 2010; in the data active = z-score above about 6.3;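 also: compound exposure lasted overnight at 37 °C before fixation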
AML12 tox ATP – AML12 hepatocyte cytotoxicity, confirmation, cytotoxicity control for hepatic lipid droplet formation project, cell-based, single concentration; shares compounds with Lipid droplet; AML12 mouse hepatocyte viability, ATP luminescence; cells loaded with 100 µM oleic acid; cytotoxicity, % at 50 µM; 530 tested, under 10 active; AID 463219, 2010;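 active = cytotoxicity above 50% in each of four replicates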;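 also: compound exposure lasted overnight at 37 °C before the ATP read; 0% = DMSO-treated cells and 100% = wells with no cells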
* marks the source's active call; other numbers are inactive results; x = not tested or not shown.

SMILES	Jurkat NFkB inh	Gli-Sufu block	TAG inh	697 NFkB inh	Lipid droplet	iPSC survival up	Hep lipid conf	AML12 cytotox	AML12 tox ATP
COc1ccc2sc3ccccc3c(=O)c2c1OC	-32	-6	-5	-8	x	3	x	x	x
COc1ccc(C(=O)Nc2cccc3cccnc23)cc1OC	-8	-8	x	20	-13	-2	x	x	x
CCN(CC)c1ccc(NC(=O)CN2CCN(S(=O)(=O)c3cc(Cl)ccc3OC)CC2)cc1	-6	-3	x	-53	60*	0	63*	0.61	12
CCOC(=O)c1ccc(N2CCN(c3ccccc3F)CC2)c(NC(=O)Nc2ccccc2)c1	12	-5	x	2	52*	1	100*	-0.15	-5
Cc1cc(N2CCOCC2)n2nc(C)c(-c3ccc(Cl)cc3)c2n1	4	-13	x	5	98*	2	110*	0.25	11
CC(C)Oc1ccc(C(=O)Nc2ccc(N3CCN(C(=O)c4ccco4)CC3)cc2)cc1	32	1	x	-7	69*	0	57	-0.23	-4
Oc1c(/C=C/C=C/C=Nc2ccccc2)sc(=S)n1Cc1ccccc1	-11	1	5	-5	74*	0	76*	0.81	28
Cc1ccc(S(=O)(=O)N(C)C)cc1NC(=S)Nc1ccc2cn[nH]c2c1	8	3	3	9	56*	0	25	-0.93	x
COCCN(Cc1cc2cc(C)cc(C)c2nc1Cl)C(=O)Nc1ccccc1	47	-4	x	-28	-4	-1	x	x	x
CCN(Cc1ccccc1)C(=O)C1CCN(C(=O)Nc2ccccc2)CC1	9	-3	37	7	77*	0	104*	-1.7	8
CCOc1ccc(CCNC(=O)c2c(C)nn(-c3ccccc3)c2Cl)cc1OCC	18	13	38	-3	52*	1	72*	-0.47	8
Cc1nc(NC(=O)C2CC2)sc1C(=O)N(C)C	-3	4	x	-5	70*	0	-17	-0.32	x
Cc1nc2c(OCc3ccc(C(F)(F)F)cc3)cccn2c1N(C)CC1CC1	x	x	-7	x	x	-2	x	x	x
Cn1nc(C(C)(C)C)cc1NC(=O)C1(C)CCN1C(=O)C1(c2ccccc2)CC1 (stereo unspecified)	x	x	-18	x	x	-1	x	x	x
O=C(c1ccc2c(c1)C(=O)N(CCCO)C2=O)c1ccc2c(c1)C(=O)N(CCCO)C2=O	-6	23	2	-5	-5	6	x	x	x
COc1ccc(CCNC(=O)C/C(C)=N/NC(=O)Cc2cccc3ccccc23)cc1OC	9	-6	-2	-8	10	0	x	x	x
CC1CC(C)CN(S(=O)(=O)c2cccc(C(=O)N3CCN(c4ccc(F)cc4)CC3)c2)C1 (stereo unspecified)	-1	0	3	10	x	-1	x	x	x
COC(=O)c1ccc(-c2noc(CN(C)CC3CCCCO3)n2)cc1 (stereo unspecified)	-12	-49	-14	-63	50*	0	8	0.057	x
O=C(N/N=C\c1cc2c(cc1Cl)OCO2)c1cccnc1	-2	-15	30	-13	-20	0	x	x	x
c1ccc(CC2CCN(c3nnnn3-c3ccccc3)CC2)cc1	15	1	-14	6	-40	8	x	x	x
O=[N+]([O-])c1sccc1CS(=O)(=O)c1ccccc1	7	2	9	12	71*	0	29	-0.14	x
COc1ccc(C(C)=O)cc1CSc1nnc(Nc2ccc(C)cc2C)s1	15	-10	-2	-5	90*	-1	8	-0.4	x
COc1n[nH]c(C(=O)Nc2cc(F)ccc2C)c1[N+](=O)[O-]	-3	-10	x	-9	55*	5	9	-0.67	x
O=C(NCc1ccc(C(=O)O)cc1)OCc1ccccc1	-22	4	8	-48	63*	0	15	0.0019	x
O=C(COc1ccc(Cl)cc1)Nc1ccc2c(c1)C(=O)NC2=O	2	-16	24	20	60*	1	5	0.079	x
SMILES	Jurkat NFkB inh	Gli-Sufu block	TAG inh	697 NFkB inh	Lipid droplet	iPSC survival up	Hep lipid conf	AML12 cytotox	AML12 tox ATP
Cc1cccc(CSc2nc3c(cc2C#N)CCC3)c1	-11	-17	-14	-26	16	-1	x	x	x
CC(C)NS(=O)(=O)c1ccc2c3c(cccc13)CC2	1	6	-2	-1	-4	1	x	x	x
CSc1nc(O)c(C(c2ccc(OC(C)C)cc2)c2c(O)nc(SC)[nH]c2=O)c(=O)[nH]1	3	-1	4	-1	x	0	x	x	x
Cc1ccc(NC(=O)c2nnn(-c3ccc4c(c3)OCCO4)c2N)cc1	-109	-35	x	-132	-1	-1	x	x	x
O=C(Nc1ccc2nccnc2c1)c1cnccn1	-34	-22	16	-15	-1	-1	x	x	x
C/C(=N/Nc1nc(C)cc(C)n1)c1ccc(Br)cc1	-7	27	38	14	3	0	x	x	x
CC(C)(C)C(=O)Cn1c(=O)n(CC2CCCO2)c(=O)c2ccccc21 (stereo unspecified)	10	5	x	-6	55*	1	9	-0.42	x
CCN(CCn1cccn1)C(=O)c1cc(COc2ccc(F)cc2Cl)on1	4	0	6	11	55*	1	-25	-0.41	x
C=CCSc1n[nH]c(-c2ccc(OCCCC)cc2)n1	-53	-11	x	-59	54*	2	98*	0.3	13
CCOc1ccc(CC(=O)Nc2cccc(-c3ccc4nnc(C)n4n3)c2)cc1	5	9	3	9	5	1	x	x	x
Cc1ccc(C)c(C(=O)NC(C)CCc2ccccc2)c1 (stereo unspecified)	8	2	-2	4	-30	0	x	x	x
Cc1sc(NC(=O)Cc2ccc3c(c2)OCO3)nc1-c1ccc2c(c1)CCN2C(=O)c1ccccc1F	16	2	x	-28	51*	1	83*	0.17	3
CC(=NNC(=S)N1CCCCC1)c1cccc(C)n1	x	12	48	x	x	0	x	x	x
COc1cccc(/C=C/C(=O)Nc2cccc(C(C)=O)c2)c1OC	-74	-58	11	-13	0	-1	x	x	x

Compound activity from PubChem.
